Assay results: publication PMC7340344 (Journal of medicinal chemistry, 2020)
Structures can show the parent of a compound that is named as a salt.

Key:
[1] = system: p300/CBP HAT; conditions: cited from earlier work
[2] = molecular target: T1, p300 HAT and histone H4 (Homo sapiens, UniProt Q09472); test: Alpha assay, binding between p300 HAT and histone H4 peptide
T1 sequence (Q09472 1287-1663 limits assumed): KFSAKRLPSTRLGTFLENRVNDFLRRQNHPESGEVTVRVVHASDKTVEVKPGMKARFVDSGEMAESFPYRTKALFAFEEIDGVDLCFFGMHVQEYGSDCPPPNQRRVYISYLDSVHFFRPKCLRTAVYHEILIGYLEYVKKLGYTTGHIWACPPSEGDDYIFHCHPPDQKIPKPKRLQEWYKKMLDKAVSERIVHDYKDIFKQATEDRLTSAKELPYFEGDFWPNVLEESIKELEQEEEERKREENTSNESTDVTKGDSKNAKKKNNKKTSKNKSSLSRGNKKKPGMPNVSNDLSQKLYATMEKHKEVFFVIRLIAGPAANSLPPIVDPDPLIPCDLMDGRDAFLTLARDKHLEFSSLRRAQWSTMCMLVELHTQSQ

[3] = molecular target: Myst3 (Homo sapiens, UniProt Q92794); test: Inhibition of Myst3; format: biochemical
Chain of Myst3 (Q92794 whole entry): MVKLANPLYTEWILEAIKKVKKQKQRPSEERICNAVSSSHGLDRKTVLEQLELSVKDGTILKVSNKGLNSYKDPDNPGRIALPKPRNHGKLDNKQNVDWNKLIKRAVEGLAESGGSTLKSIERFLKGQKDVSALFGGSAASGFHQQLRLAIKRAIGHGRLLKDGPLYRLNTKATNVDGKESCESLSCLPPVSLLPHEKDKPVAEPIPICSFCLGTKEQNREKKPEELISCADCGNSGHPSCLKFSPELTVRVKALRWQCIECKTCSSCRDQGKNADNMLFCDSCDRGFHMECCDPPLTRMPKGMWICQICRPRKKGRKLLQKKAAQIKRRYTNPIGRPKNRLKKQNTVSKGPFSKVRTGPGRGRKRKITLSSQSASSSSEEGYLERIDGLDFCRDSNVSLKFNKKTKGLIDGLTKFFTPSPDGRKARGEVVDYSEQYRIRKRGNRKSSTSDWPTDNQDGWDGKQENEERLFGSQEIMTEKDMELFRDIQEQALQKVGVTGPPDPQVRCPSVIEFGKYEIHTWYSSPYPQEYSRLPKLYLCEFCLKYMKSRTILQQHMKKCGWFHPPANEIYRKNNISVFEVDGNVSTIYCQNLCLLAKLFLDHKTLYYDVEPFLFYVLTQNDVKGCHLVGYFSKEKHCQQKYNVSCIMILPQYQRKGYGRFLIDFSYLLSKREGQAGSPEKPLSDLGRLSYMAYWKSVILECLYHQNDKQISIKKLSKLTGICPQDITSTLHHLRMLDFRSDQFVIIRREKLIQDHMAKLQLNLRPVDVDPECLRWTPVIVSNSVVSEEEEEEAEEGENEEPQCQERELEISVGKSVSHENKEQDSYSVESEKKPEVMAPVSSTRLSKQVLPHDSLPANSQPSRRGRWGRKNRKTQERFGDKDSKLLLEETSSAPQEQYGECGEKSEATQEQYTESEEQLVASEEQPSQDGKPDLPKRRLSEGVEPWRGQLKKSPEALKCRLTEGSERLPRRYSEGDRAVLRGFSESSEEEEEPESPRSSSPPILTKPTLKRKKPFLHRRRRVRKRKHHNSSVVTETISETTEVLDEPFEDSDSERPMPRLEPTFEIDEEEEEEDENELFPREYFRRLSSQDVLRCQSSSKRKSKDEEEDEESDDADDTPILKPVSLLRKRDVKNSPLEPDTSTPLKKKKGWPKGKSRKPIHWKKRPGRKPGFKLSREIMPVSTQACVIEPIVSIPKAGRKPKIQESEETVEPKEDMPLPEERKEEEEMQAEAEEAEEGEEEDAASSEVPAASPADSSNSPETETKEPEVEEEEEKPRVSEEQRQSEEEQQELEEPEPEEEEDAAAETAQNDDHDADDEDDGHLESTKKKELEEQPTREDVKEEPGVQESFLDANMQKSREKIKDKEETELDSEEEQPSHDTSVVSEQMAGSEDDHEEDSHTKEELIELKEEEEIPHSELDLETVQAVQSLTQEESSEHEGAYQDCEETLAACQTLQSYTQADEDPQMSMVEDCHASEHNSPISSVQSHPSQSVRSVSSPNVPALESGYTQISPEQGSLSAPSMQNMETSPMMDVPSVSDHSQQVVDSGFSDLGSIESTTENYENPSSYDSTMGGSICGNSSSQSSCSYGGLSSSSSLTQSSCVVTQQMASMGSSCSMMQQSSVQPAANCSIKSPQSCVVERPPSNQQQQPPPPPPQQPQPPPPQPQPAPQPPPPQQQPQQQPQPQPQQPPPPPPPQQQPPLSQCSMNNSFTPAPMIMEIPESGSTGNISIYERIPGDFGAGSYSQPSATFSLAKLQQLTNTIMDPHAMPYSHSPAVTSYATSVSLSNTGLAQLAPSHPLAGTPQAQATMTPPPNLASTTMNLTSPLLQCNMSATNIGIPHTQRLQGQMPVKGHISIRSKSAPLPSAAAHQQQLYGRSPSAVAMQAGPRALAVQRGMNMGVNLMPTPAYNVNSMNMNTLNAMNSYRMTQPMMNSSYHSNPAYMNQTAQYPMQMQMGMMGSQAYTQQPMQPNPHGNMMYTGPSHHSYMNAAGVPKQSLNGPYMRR

[4] = molecular target: LSD1 (Homo sapiens, UniProt O60341); test: Inhibition of LSD1; format: biochemical
[5] = system: MCF-7; test: Cell growth inhibition, MCF-7; format: cell-based; conditions: Homo sapiens, MCF7, read-out: Antiproliferative activity EC50 (μM), MCF-7
[6] = system: ER+ breast cancer MCF-7 cells; test: RNA sequencing and gene set enrichment analysis; format: cell-based, human; conditions: MCF-7, 6 μM, 48 hours, with estradiol 10 nM; p < 0.001
Outline: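 MCF-7 cells were starved for 7 days in phenol red-free DMEM with 10% charcoal-treated FBS. They were then given test compound (6 μM) or DMSO, with or without estradiol (10 nM), for 48 h. Total RNA was sequenced as stranded, rRNA-depleted libraries (HiSeq 2500, paired-end) and mapped to hg38. FPKM values were quantile-normalized and analysed by GSEA against MSigDB and the siRNA p300-knockdown signature (GSE31873, C4–2B cells).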

[7] = molecular target: T2, p300 HAT (Homo sapiens, UniProt Q09472); test: Steady-state enzyme kinetics, mode of inhibition; format: biochemical
T2 sequence (Q09472 1195-1673): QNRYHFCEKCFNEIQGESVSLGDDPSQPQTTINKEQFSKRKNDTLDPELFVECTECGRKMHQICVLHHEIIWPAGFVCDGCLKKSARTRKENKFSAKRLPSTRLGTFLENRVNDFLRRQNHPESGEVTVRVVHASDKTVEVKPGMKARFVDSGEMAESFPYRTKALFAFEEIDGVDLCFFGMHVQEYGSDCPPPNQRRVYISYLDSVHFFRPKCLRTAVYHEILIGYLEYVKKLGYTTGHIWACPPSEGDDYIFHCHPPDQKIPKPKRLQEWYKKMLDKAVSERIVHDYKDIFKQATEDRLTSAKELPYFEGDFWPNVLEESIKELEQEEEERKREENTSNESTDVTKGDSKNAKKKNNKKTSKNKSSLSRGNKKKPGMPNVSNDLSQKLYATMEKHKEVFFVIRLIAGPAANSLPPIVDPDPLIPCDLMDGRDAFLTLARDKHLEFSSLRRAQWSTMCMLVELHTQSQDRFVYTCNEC
Outline: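 Radiometric filter-binding assay with recombinant human GST-p300 HAT domain (residues 1195-1673) expressed in E. coli, at 10 nM. Enzyme was preincubated with test compound for 10 min at 25 °C in 50 mM phosphate, pH 7.0, with 0.01% Brij-35. Histone H3 (1-21) peptide and 3H-Ac-CoA/Ac-CoA started the reaction, with Ac-CoA or peptide concentration varied. After 30 min at 25 °C, formic acid stopped it; peptide was captured on P81 paper, washed with NaHCO3 and scintillation-counted.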

[8] = molecular target: PCAF (Homo sapiens, UniProt Q92831); test: Inhibition of PCAF; format: biochemical
Chain of PCAF (Q92831 whole entry): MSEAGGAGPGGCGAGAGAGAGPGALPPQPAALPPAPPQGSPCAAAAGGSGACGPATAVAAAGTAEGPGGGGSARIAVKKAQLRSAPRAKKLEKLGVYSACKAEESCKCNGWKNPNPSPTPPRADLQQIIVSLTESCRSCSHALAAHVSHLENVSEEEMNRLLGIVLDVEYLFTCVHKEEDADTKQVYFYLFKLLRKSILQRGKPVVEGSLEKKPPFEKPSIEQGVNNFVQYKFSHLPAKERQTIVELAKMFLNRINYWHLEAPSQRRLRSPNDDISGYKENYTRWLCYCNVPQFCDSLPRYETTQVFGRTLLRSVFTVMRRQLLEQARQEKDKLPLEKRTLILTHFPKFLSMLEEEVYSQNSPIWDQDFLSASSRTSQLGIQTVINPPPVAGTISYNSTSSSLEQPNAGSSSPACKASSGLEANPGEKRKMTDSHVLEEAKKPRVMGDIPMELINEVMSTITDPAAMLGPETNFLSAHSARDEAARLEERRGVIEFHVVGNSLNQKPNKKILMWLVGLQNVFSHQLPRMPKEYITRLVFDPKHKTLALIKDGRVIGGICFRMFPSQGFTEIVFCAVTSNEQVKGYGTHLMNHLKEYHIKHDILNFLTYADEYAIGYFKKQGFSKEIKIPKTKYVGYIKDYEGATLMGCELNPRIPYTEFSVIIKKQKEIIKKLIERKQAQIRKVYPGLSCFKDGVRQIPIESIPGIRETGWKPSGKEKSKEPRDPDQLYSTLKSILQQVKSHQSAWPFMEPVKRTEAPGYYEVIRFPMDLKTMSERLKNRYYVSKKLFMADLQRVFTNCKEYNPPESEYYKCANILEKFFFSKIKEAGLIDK

[9] = system: Kasumi-1 leukemia cells; test: Western blot of cellular histone acetylation; format: cell-based; conditions: Kasumi-1 cells, 12h, 5 and 10 μM
Outline: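 Kasumi-1 cells (10^6/well) were exposed to test compound at 0, 5 and 10 μM for 12 h. Total histones were extracted by kit, and 2 μg per lane were separated by SDS-PAGE and transferred to PVDF. Blots were probed with antibodies to H3K9Ac, H3K18Ac, H3K27Ac and total H3, then with an anti-rabbit IgG secondary.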

Row | Structure (SMILES) | mode of inhibition [1] | effect on binding between p300 HAT and histone H4 (in words) [2] | inhibition of Myst3 activity at 50 μM [3] | inhibition of LSD1 activity at 50 μM [4] | EC50 [5] [µM] | NES, gene set upregulated by estradiol [6] | NES, genes suppressed by estradiol [6] | normalized enrichment score (NES), genes suppressed by p300 knockdown (GSE31873) [6] | mode of inhibition against the cofactor Ac-CoA ([7]; Ac-CoA 0.5 - 8 μM (0.07-[…] Km)) | mode of inhibition against the substrate histone ([7]; histone peptide 2 - 100 μM) | inhibition of PCAF activity at 50 μM [8] | cellular acetylation of histone H3K9, H3K18 and H3K27 [9]
1 | CNC(=O)Nc1ccc2c(c1)CC[C@@]21OC(=O)N(CC(=O)N(Cc2ccc(F)cc2)[C@@H](C)C(F)(F)F)C1=O [Compound A-485, reference compound] | competitive against the enzyme cofactor acetyl coenzyme A (Ac-CoA) | did not affect the binding | – | – | – | – | – | – | – | – | – | –
2 | CC(C)(C)c1ccc(-c2cc(CNCC3CCNCC3)sc2-c2ccc(C(C)(C)C)cc2)cc1 [Compound 12, 1-(4,5-bis(4-(tert-Butyl)phenyl)thiophen-2-yl)-N-(piperidin-4-ylmethyl)methanamine hydrochloride] | – | – | did not significantly inhibit | did not significantly inhibit | ~3 | −9.19 | 7.41 | −3.32 | non-competitive | competitive | did not significantly inhibit | significantly inhibit
